# Laboratory results published in ChEMBL document CHEMBL1765010, “Reversible competitive α-ketoheterocycle inhibitors of fatty acid amide hydrolase containing additional conformational constraints in the acyl side chain: orally active, long-acting analgesics” (J Med Chem, 2011).
# The source made the active and inactive calls. No cut-off for these calls is given here.
# Experiments:
# Mus musculus [1] = test: Analgesic activity in C57BL/6 mouse chronic constriction injury model assessed as reversal of von Frey filament-induced mechanical allodynia at 50 mg/kg, po measured up to 6 hrs; assay type: functional, organism-based; set-up: dose 50 mg/kg
# How it was run: (§1)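 Male C57BL/6 mice with sciatic nerve chronic constriction injury (two silk ligatures, isoflurane anesthesia), tested from 10 days post-surgery after 2 days of apparatus habituation. Single oral dose in PEG300 or vehicle. Blinded observer tested ipsilateral and contralateral paws at 1, 3, 6 and 9 h: von Frey up-down method (0.16–6.0 g filaments, 5 stimuli each) and acetone-induced cold response. n = 9–10; mean ± SEM.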
# [2] = biological target: T1, Fatty-acid amide hydrolase 1 (Homo sapiens) (UniProt O00519); test: Reversible inhibition of full-length human FAAH expressed in COS-7 cells by Lineweaver-Burk analysis; assay type: cell-based
# T1 sequence (whole entry): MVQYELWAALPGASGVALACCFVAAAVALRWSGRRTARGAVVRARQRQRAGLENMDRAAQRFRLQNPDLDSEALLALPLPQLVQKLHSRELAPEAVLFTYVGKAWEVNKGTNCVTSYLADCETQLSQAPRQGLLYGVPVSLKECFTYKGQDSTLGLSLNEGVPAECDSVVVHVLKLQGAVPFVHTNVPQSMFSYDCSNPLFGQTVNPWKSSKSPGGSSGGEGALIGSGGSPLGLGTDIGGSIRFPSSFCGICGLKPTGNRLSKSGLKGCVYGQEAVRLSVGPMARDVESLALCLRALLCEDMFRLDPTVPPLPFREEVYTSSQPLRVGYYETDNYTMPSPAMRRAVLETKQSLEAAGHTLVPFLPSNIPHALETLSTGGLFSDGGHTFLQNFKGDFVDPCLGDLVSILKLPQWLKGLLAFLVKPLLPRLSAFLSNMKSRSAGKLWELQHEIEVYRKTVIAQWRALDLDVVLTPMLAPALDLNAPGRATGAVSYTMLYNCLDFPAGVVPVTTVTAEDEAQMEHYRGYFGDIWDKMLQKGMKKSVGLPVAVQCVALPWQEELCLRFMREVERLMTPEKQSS
# How it was run: (§2)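 Solubilized membrane lysate of COS-7 cells transiently transfected with full-length human FAAH cDNA. Aliquots quenched in 0.1 N HCl at three times; oleamide/oleic acid extracted into EtOAc and separated by TLC. Initial rates (≤10–20% conversion) analysed by Lineweaver–Burk plot.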
# Mus musculus [3] = test: Toxicity in C57BL/6 mouse assessed as hypomotility at 50 mg/kg, po; assay type: organism-based; set-up: dose 50 mg/kg, route oral; conditions: in vivo
# Mus musculus [4] = test: Inhibition of FAAH in C57Bl/6J mouse brain assessed as increase of N-palmitoyl ethanolamine level at 10 to 50 mg/kg, po after 1 hr relative to control; assay type: functional; conditions: dose mg/kg 10-50
# How it was run: (§3)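 Male C57Bl/6J mice (<6 months, 20–28 g) given compound orally as a PEG300 solution at 10, 25 or 50 mg/kg, with 3 mice per group in the 50 mg/kg p.o. comparison; brains collected 1 h post-dose. Lipids extracted in CHCl3:MeOH:Tris pH 8.0 with deuterated internal standards, then measured by C18 LC-ESI-MS/MS relative to vehicle-treated mice.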
# Mus musculus [5] = test: Inhibition of FAAH in C57Bl/6J mouse brain assessed as increase of anandamide level at 50 mg/kg, po after 1 hr relative to control; assay type: functional; how it was run: as §3
# Mus musculus [6] = test: Inhibition of FAAH in C57Bl/6J mouse brain assessed as increase of N-palmitoyl ethanolamine level at 50 mg/kg, po after 1 hr relative to control; assay type: functional; how it was run: as §3
# Mus musculus [7] = test: Inhibition of FAAH in C57Bl/6J mouse brain assessed as increase of anandamide level at 50 mg/kg, po; assay type: functional, organism-based; set-up: dose 50 mg/kg; conditions: TDE = time-dependent effect
# How it was run: (§4)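 Male C57Bl/6J mice (<6 months, 20–28 g) given a single oral dose as a PEG300 solution. Brains were homogenized in CHCl3:MeOH:Tris pH 8.0 containing deuterated internal standards. The organic extract was analysed by reverse-phase C18 LC–ESI triple-quadrupole MS for anandamide, PEA, OEA and 2-AG. Dose series (10, 25, 50 mg/kg) was sampled at 1 h; the 50 mg/kg time course ran to 9 h. Three mice per group in the i.p./p.o. comparison.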
# Mus musculus [8] = test: Inhibition of FAAH in C57Bl/6J mouse brain assessed as increase of anandamide level at 30 mg/kg, ip after 1 hr relative to control; assay type: functional; conditions: route intraperitoneal
# How it was run: (§5)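 Male C57Bl/6J mice (<6 months, 20–28 g) dosed i.p. at 30 mg/kg in 18:1:1 saline:ethanol:emulphor emulsion; brains taken 1 h later. One mouse in the initial screen, 3 per group in the follow-up. Brain homogenized in CHCl3:MeOH:Tris pH 8.0 with deuterated lipid standards; organic extract quantified by reverse-phase C18 LC-ESI-MS/MS against vehicle controls.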
# Mus musculus [9] = test: Inhibition of FAAH in C57Bl/6J mouse liver assessed as increase of N-palmitoyl ethanolamine level at 30 mg/kg, ip after 1 hr relative to control; assay type: functional; conditions: route intraperitoneal
# Mus musculus [10] = test: Inhibition of FAAH in C57Bl/6J mouse brain assessed as increase of anandamide level at 10 mg/kg, po; assay type: functional; set-up: scale not given: the % may be the effect or the level left; how it was run: as §3
# Mus musculus [11] = test: Inhibition of FAAH in C57Bl/6J mouse liver assessed as increase of anandamide level at 30 mg/kg, ip after 1 hr relative to control; assay type: functional; conditions: route intraperitoneal
# Mus musculus [12] = test: Inhibition of FAAH in C57Bl/6J mouse brain assessed as increase of 2-arachidonoylglycerol level at 50 mg/kg, po; assay type: functional, organism-based; set-up: dose 50 mg/kg; conditions: TDE = time-dependent effect; how it was run: as §4
# [13] = biological target: T1, Fatty-acid amide hydrolase 1 (Homo sapiens); test: Competitive inhibition of full-length human FAAH expressed in COS-7 cells by Lineweaver-Burk analysis; assay type: cell-based; how it was run: as §2
# Mus musculus [14] = test: Inhibition of FAAH in C57Bl/6J mouse brain assessed as increase of 2-arachidonoylglycerol level at 50 mg/kg, po after 1 hr relative to control; assay type: functional; how it was run: as §3
# Mus musculus [15] = test: Inhibition of FAAH in C57Bl/6J mouse brain assessed as increase of anandamide level at 10 to 50 mg/kg, po after up to 9 hrs; assay type: functional, organism-based; how it was run: as §4
# Mus musculus [16] = test: Analgesic activity in C57BL/6 mouse chronic constriction injury model assessed as reversal of acetone-induced cold allodynia at 50 mg/kg, po measured up to 9 hrs; assay type: functional, organism-based; set-up: dose 50 mg/kg; how it was run: as §1
# Mus musculus [17] = test: Inhibition of FAAH in C57Bl/6J mouse brain assessed as increase of N-palmitoyl ethanolamine level at 50 mg/kg, po; assay type: functional, organism-based; set-up: dose 50 mg/kg; conditions: TDE = time-dependent effect; how it was run: as §4
# Mus musculus [18] = test: Inhibition of FAAH in po dosed C57Bl/6J mouse brain assessed as increase of N-palmitoyl ethanolamine level after 1 hr relative to control; assay type: functional, organism-based; conditions: in the assay text read “anandamide” for “N-palmitoyl ethanolamine”; how it was run: as §4
# Mus musculus [19] = test: Toxicity in C57BL/6 mouse assessed as hypothermia at 50 mg/kg, po; assay type: organism-based; set-up: dose 50 mg/kg, route oral; conditions: in vivo
# Mus musculus [20] = test: Inhibition of FAAH in po dosed C57Bl/6J mouse brain assessed as increase of anandamide level after 1 hr relative to control; assay type: functional, organism-based; how it was run: as §4
# Mus musculus [21] = test: Inhibition of FAAH in C57Bl/6J mouse brain assessed as increase of arachidonic acid level at 30 mg/kg, ip after 1 hr relative to control; assay type: functional; conditions: route intraperitoneal; how it was run: as §5
smiles,measurement,setting,value
O=C(c1ncc(-c2ccccn2)o1)[C@H]1CCc2cc(Oc3ccccc3)ccc2C1,Activity,Mus musculus [1],Active
same,inhibition,[2],Active
same,Activity,Mus musculus [3],Non-toxic
same,fold change (FC),Mus musculus [4],5.5
same,fold change (FC),Mus musculus [5],13
same,fold change (FC),Mus musculus [6],7.7
same,Activity,Mus musculus [7],tde
same,fold change (FC),Mus musculus [8],5.1
same,fold change (FC),Mus musculus [9],3.6
same,Activity,Mus musculus [10],>90%
same,fold change (FC),Mus musculus [11],6
same,Activity,Mus musculus [12],tde
same,inhibition,[13],Active
same,fold change (FC),Mus musculus [14],1.4
same,Activity,Mus musculus [15],Active
same,Activity,Mus musculus [16],Active
same,Activity,Mus musculus [17],tde
same,Activity,Mus musculus [18],Dose-dependent effect
same,Activity,Mus musculus [19],Non-toxic
same,Activity,Mus musculus [20],Dose-dependent effect
same,fold change (FC),Mus musculus [21],0.8
